Active and inactive are the calls of the source. The calls are words filed in the database; no cut-off is given here.
Legend:
Type in all cases: functional
[1] = system: HCT-15; test: Growth inhibition of human HCT15 cells at 10 uM after 48 hrs by SRB assay; conditions: HCT-15, 48 h, read-out: GI
Summary of the method: (§1)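 Cells grown in RPMI 1640 with 5% FBS and 2 mM L-glutamine, plated at 5000–40,000 cells/well by doubling time and preincubated 24 h (37 °C, 5% CO2); a time-zero plate is TCA-fixed. Single dose added, then 48 h incubation. Fixed with cold TCA, stained with 0.4% SRB, dye solubilized in 10 mM Tris base, absorbance at 515 nm; percent growth vs time-zero and untreated control.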

[2] = system: COLO 205; test: Growth inhibition of human COLO205 cells at 10 uM after 48 hrs by SRB assay; conditions: COLO 205, 48 h, read-out: GI; summary of the method: as §1
[3] = Growth inhibition of human HCC2998 cells at 10 uM after 48 hrs by SRB assay; conditions: HCC 2998, 48 h, read-out: GI; summary of the method: as §1
[4] = system: NCI-H322M; test: Growth inhibition of human NCI-H322M cells at 10 uM after 48 hrs by SRB assay; conditions: read-out: GI; summary of the method: as §1
[5] = system: NCI-H226; test: Growth inhibition of human NCI-H226 cells at 10 uM after 48 hrs by SRB assay; conditions: NCI-H226, 48 h, read-out: GI; summary of the method: as §1
[6] = system: NCI-H23; test: Growth inhibition of human NCI-H23 cells at 10 uM after 48 hrs by SRB assay; conditions: NCI-H23, 48 h, read-out: GI; summary of the method: as §1
[7] = system: HOP-92; test: Growth inhibition of human HOP92 cells at 10 uM after 48 hrs by SRB assay; conditions: HOP-92, 48 h, read-out: GI; summary of the method: as §1
[8] = system: MOLT-4; test: Growth inhibition of human MOLT4 cells at 10 uM after 48 hrs by SRB assay; conditions: MOLT-4, 48 h, read-out: GI; summary of the method: as §1
[9] = system: CCRF-CEM; test: Growth inhibition of human CCRF-CEM cells at 10 uM after 48 hrs by SRB assay; conditions: read-out: GI; summary of the method: as §1
[10] = system: K562; test: Growth inhibition of human K562 cells at 10 uM after 48 hrs by SRB assay; conditions: K562, 48 h, read-out: GI; summary of the method: as §1
[11] = system: A549; test: Growth inhibition of human A549 cells at 10 uM after 48 hrs by SRB assay; conditions: A549, 48 h, read-out: GI; summary of the method: as §1
[12] = system: RPMI-8226; test: Growth inhibition of human RPMI8226 cells at 10 uM after 48 hrs by SRB assay; conditions: RPMI-8226, 48 h, read-out: GI; summary of the method: as §1
[13] = system: MDA-MB-468; test: Growth inhibition of human MDA-MB-468 cells at 10 uM after 48 hrs by SRB assay; conditions: MDA-MB-468, 48 h, read-out: GI; summary of the method: as §1
[14] = system: MDA-MB-231; test: Growth inhibition of human MDA-MB-231 cells at 10 uM after 48 hrs by SRB assay; conditions: MDA-MB-231, 48 h, read-out: GI; summary of the method: as §1
[15] = system: PC-3; test: Growth inhibition of human PC3 cells at 10 uM after 48 hrs by SRB assay; conditions: PC-3, 48 h, read-out: GI; summary of the method: as §1
[16] = system: DU-145; test: Growth inhibition of human DU145 cells at 10 uM after 48 hrs by SRB assay; conditions: DU-145, 48 h, read-out: GI; summary of the method: as §1
[17] = system: UO-31; test: Growth inhibition of human UO31 cells at 10 uM after 48 hrs by SRB assay; conditions: UO-31, 48 h, read-out: GI
Summary of the method: (§2)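 NCI 60-cell-line screen with a single 10 µM dose. Cells are grown in RPMI 1640 with 5% FBS and 2 mM L-glutamine, plated at 5000–40,000 cells/well according to doubling time, and preincubated 24 h at 37 °C, 5% CO2; time-zero plates are TCA-fixed at that point. Drug exposure is 48 h. Adherent cells are fixed with cold TCA, stained with 0.4% SRB in 1% acetic acid and read at 515 nm. Percent growth is calculated relative to time-zero and untreated controls and reported as GI%.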

[18] = system: RXF 393; test: Growth inhibition of human RXF393 cells at 10 uM after 48 hrs by SRB assay; conditions: RXF 393, 48 h, read-out: GI; summary of the method: as §1
[19] = system: A498; test: Growth inhibition of human A498 cells at 10 uM after 48 hrs by SRB assay; summary of the method: as §1
[20] = system: ACHN; test: Growth inhibition of human ACHN cells at 10 uM after 48 hrs by SRB assay; conditions: read-out: GI; summary of the method: as §1
[21] = system: CAKI-1; test: Growth inhibition of human Caki1 cells at 10 uM after 48 hrs by SRB assay; conditions: CAKI-1, 48 h, read-out: GI; summary of the method: as §1
[22] = system: SK-OV-3; test: Growth inhibition of human SKOV3 cells at 10 uM after 48 hrs by SRB assay; conditions: SK-OV-3, 48 h, read-out: GI; summary of the method: as §2
[23] = Growth inhibition of human NCI-ADR-RES cells at 10 uM after 48 hrs by SRB assay; conditions: read-out: GI; summary of the method: as §1
[24] = system: OVCAR-4; test: Growth inhibition of human OVCAR4 cells at 10 uM after 48 hrs by SRB assay; conditions: OVCAR-4, 48 h, read-out: GI; summary of the method: as §1
[25] = system: OVCAR-3; test: Growth inhibition of human OVCAR3 cells at 10 uM after 48 hrs by SRB assay; conditions: OVCAR-3, 48 h, read-out: GI; summary of the method: as §1
[26] = system: IGROV-1; test: Growth inhibition of human IGROV1 cells at 10 uM after 48 hrs by SRB assay; conditions: IGROV-1, 48 h, read-out: GI; summary of the method: as §1
[27] = system: UACC-62; test: Growth inhibition of human UACC62 cells at 10 uM after 48 hrs by SRB assay; conditions: UACC-62, 48 h, read-out: GI; summary of the method: as §2
[28] = system: UACC-257; test: Growth inhibition of human UACC257 cells at 10 uM after 48 hrs by SRB assay; conditions: UACC-257, 48 h, read-out: GI; summary of the method: as §2
[29] = system: SK-MEL-28; test: Growth inhibition of human SK-MEL-28 cells at 10 uM after 48 hrs by SRB assay; conditions: SK-MEL-28, 48 h, read-out: GI; summary of the method: as §1
[30] = system: SK-MEL-2; test: Growth inhibition of human SK-MEL-2 cells at 10 uM after 48 hrs by SRB assay; conditions: SK-MEL-2, 48 h, read-out: GI; summary of the method: as §1
[31] = system: M14; test: Growth inhibition of human M14 cells at 10 uM after 48 hrs by SRB assay; conditions: M14, 48 h, read-out: GI; summary of the method: as §1
[32] = system: SNB-75; test: Growth inhibition of human SNB75 cells at 10 uM after 48 hrs by SRB assay; conditions: SNB-75, 48 h, read-out: GI; summary of the method: as §2
[33] = system: SF-295; test: Growth inhibition of human SF295 cells at 10 uM after 48 hrs by SRB assay; conditions: SF-295, 48 h, read-out: GI; summary of the method: as §1
[34] = system: SF-539; test: Growth inhibition of human SF539 cells at 10 uM after 48 hrs by SRB assay; summary of the method: as §1
[35] = system: SF-268; test: Growth inhibition of human SF268 cells at 10 uM after 48 hrs by SRB assay; conditions: SF-268, 48 h, read-out: GI; summary of the method: as §1
[36] = system: SR; test: Growth inhibition of human SR cells at 10 uM after 48 hrs by SRB assay; conditions: read-out: GI; summary of the method: as §2

O=c1c2cccc3c(NCCO)ccc(c32)c2nc3ccccc3n12
inhibition of growth at 10 µM [1]: < 20%
inhibition of growth at 10 µM [2]: < 20%
inhibition of growth at 10 µM [3]: < 20%
inhibition of growth at 10 µM [4]: < 20%
inhibition of growth at 10 µM [5]: < 20%
inhibition of growth at 10 µM [6]: 22.2%
inhibition of growth at 10 µM [7]: 40%
inhibition of growth at 10 µM [8]: < 20%
inhibition of growth at 10 µM [9]: < 20%
inhibition of growth at 10 µM [10]: < 20%
inhibition of growth at 10 µM [11]: < 20%
inhibition of growth at 10 µM [12]: 28.6%
inhibition of growth at 10 µM [13]: 81.1%
inhibition of growth at 10 µM [14]: < 20%
inhibition of growth at 10 µM [15]: < 20%
inhibition of growth at 10 µM [16]: < 20%
inhibition of growth at 10 µM [17]: 38.3%
inhibition of growth at 10 µM [18]: < 20%
inhibition of growth at 10 µM ([19]; A498, 48 h, read-out: GI): 32.9%
inhibition of growth at 10 µM [20]: < 20%
inhibition of growth at 10 µM [21]: < 20%
inhibition of growth at 10 µM [22]: < 20%
inhibition of growth at 10 µM [23]: < 20%
inhibition of growth at 10 µM [24]: < 20%
inhibition of growth at 10 µM [25]: < 20%
inhibition of growth at 10 µM [26]: 63.5%
inhibition of growth at 10 µM [27]: 23.6%
inhibition of growth at 10 µM [28]: < 20%
inhibition of growth at 10 µM [29]: < 20%
inhibition of growth at 10 µM [30]: < 20%
inhibition of growth at 10 µM [31]: < 20%
inhibition of growth at 10 µM [32]: < 20%
inhibition of growth at 10 µM [33]: < 20%
inhibition of growth at 10 µM ([34]; SF-539, 48 h, read-out: GI): < 20%
inhibition of growth at 10 µM [35]: < 20%

O=c1[nH]cc(F)c(=O)[nH]1 [FLUOROURACIL]
inhibition of growth at 10 µM [1]: 26.5%
inhibition of growth at 10 µM [2]: 40.2%
inhibition of growth at 10 µM [4]: 59.5%
inhibition of growth at 10 µM [5]: 69.5%
inhibition of growth at 10 µM [6]: 39%
inhibition of growth at 10 µM [7]: 50.6%
inhibition of growth at 10 µM [8]: 43.1%
inhibition of growth at 10 µM [9]: 57.1%
inhibition of growth at 10 µM [10]: 42.3%
inhibition of growth at 10 µM [36]: 24.8%
inhibition of growth at 10 µM [11]: 34.2%
inhibition of growth at 10 µM [12]: 41.4%
inhibition of growth at 10 µM [14]: 78.1%
inhibition of growth at 10 µM [15]: 58.2%
inhibition of growth at 10 µM [16]: 35.5%
inhibition of growth at 10 µM [17]: 41.3%
inhibition of growth at 10 µM [18]: 34.3%
growth inhibition (GI) [19]: Active
inhibition of growth at 10 µM [20]: 39.3%
inhibition of growth at 10 µM [21]: 39.4%
inhibition of growth at 10 µM [22]: 77.5%
inhibition of growth at 10 µM [23]: 47.6%
inhibition of growth at 10 µM [24]: 59.4%
inhibition of growth at 10 µM [25]: 47.4%
inhibition of growth at 10 µM [26]: 51.2%
inhibition of growth at 10 µM [27]: 39.7%
inhibition of growth at 10 µM [28]: 19.5%
inhibition of growth at 10 µM [30]: 95.5%
inhibition of growth at 10 µM [32]: 65.9%
inhibition of growth at 10 µM [33]: 69.1%
growth inhibition (GI) [34]: Active
inhibition of growth at 10 µM [35]: 59%

Reference: ChEMBL document CHEMBL2424551, “Synthesis, in vitro evaluation and molecular modelling of naphthalimide analogue as anticancer agents” (2013)
